Most compounds without a hit are left out; they make up all but 1% or so of the library.
FXIIa inh 1536 – factor XIIa (human) inhibition. P00748. purified FXIIa, Boc-QGR-AMC fluorogenic substrate, 2 h. inhibition, % at 5 µM. actives 0.3% (n = 220,000); in the data active means inhibition above about 40%;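 further: 0% = enzyme with no compound and 100% = blank without enzyme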
FXIa inh 1536 – blocks human coagulation factor XIa protease activity; inhibition, % at 5 µM; P03951; purified FXIa, Boc-Glu-Ala-Arg-AMC fluorogenic substrate; actives 0.14% (n = 220,000);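 active means inhibition of at least 40%; inactive means inhibition below 40%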;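 further: fluorescence of freed AMC excited at 355 nm; 0% = enzyme without compound and 100% = no enzyme blank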
Target sequence (P03951 19-387 limits assumed): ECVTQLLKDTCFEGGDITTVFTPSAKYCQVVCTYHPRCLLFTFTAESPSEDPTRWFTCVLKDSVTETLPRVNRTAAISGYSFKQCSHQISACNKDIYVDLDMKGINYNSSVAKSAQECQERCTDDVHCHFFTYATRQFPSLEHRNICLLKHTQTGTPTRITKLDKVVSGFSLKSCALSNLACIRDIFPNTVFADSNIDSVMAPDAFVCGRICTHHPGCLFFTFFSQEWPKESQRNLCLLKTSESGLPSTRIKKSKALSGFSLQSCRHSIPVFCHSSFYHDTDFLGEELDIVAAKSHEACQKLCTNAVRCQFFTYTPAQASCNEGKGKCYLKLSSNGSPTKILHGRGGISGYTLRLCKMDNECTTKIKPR
Target sequence (P03951 388-625 limits assumed): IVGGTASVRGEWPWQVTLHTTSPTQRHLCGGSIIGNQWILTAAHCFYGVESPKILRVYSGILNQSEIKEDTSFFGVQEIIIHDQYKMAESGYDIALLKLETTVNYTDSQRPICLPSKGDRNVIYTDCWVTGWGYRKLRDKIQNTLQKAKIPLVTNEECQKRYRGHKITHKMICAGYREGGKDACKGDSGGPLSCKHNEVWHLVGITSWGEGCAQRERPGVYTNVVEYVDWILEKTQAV
KLK5 inh – kallikrein 5 (human) inhibition. recombinant hK5, fluorogenic AMC substrate cleavage. inhibition, % at 5 µM. actives 0.59% (n = 210,000);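 active means inhibition of 40% or more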;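 further: 0% = enzyme controls without compound and 100% = no-enzyme blanks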
Thrombin inh – inhibitors of human thrombin. inhibition, % at 5 µM. P00734. actives 0.26% (n = 220,000). alpha-thrombin, Boc-VPR-AMC fluorogenic substrate cleavage. AID 1046;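 active means inhibition at or above 40%; inactive means inhibition below 40%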;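 further: 0% = enzyme with no compound and 100% = wells without enzyme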
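System – human alpha-thrombin protein · Reagent – Boc-VPR-AMC substrate, 15 µM final · Compound – 5 µM single dose in 0.2% DMSO · Schedule – reaction at room temperature · Technique – AMC fluorescence at 355 nm excitation and 460 nm emission · Read-out basis – % inhibition relative to enzyme controls and enzyme-free blanks · Control set – no-compound enzyme wells and no-enzyme blanks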
An asterisk follows results filed as active.

`Cc1nc2c(cnn2-c2ccc(Cl)cc2)c(=O)n1-c1ccc(N2CCC(C)CC2)cc1` gave FXIIa inh 1536 17.0, FXIa inh 1536 13.8, KLK5 inh 53.8* and Thrombin inh 17.1.
`CCOc1ccccc1C(=O)Nc1nnc(SCC(=O)N2CCOCC2)s1` gave FXIIa inh 1536 25.1, FXIa inh 1536 31.7, KLK5 inh 42.8* and Thrombin inh 54.5*.
For O=C(c1cc2cc(Br)ccc2o1)N1CCCC1 the results were FXIa inh 1536 36.8, KLK5 inh 18.2 and Thrombin inh 57.0*.
For COC(/C=C/Nc1ccc(Br)cc1)=C(C#N)C#N the results were FXIIa inh 1536 17.1, FXIa inh 1536 2.0, KLK5 inh 48.5* and Thrombin inh 38.0.
`COc1cc(OC)cc(-c2nc3ccccc3c(=O)o2)c1` gave FXIIa inh 1536 22.3, FXIa inh 1536 -0.9, KLK5 inh -3.7 and Thrombin inh 1.0.
`O=C(C1CCCN(S(=O)(=O)c2cccc3nsnc23)C1)N1CCCCCC1` (stereo not given) gave FXIIa inh 1536 5.8, FXIa inh 1536 -3.1 and Thrombin inh -2.3.
CSc1nsc(/C=C/Nc2ccc(O)cc2C)c1C#N was read as FXIIa inh 1536 8.0, FXIa inh 1536 -2.5, KLK5 inh -3.2 and Thrombin inh -7.0.
Screening CCOC(=O)Cn1c(=NC(=O)C2CC2)sc2c(C)cc(C)cc21 returned FXIIa inh 1536 29.0, FXIa inh 1536 27.8, KLK5 inh 41.1* and Thrombin inh 17.4.
Screening O=C1CC(c2ccccc2)CC(O)=C1C=NCCN1CCN(C(=S)Nc2cccc(Cl)c2)CC1 (stereo not given) returned FXIIa inh 1536 14.2, FXIa inh 1536 -0.2, KLK5 inh 43.5* and Thrombin inh 7.4.
`COc1ccc(N2CCN(C(=O)CNS(=O)(=O)c3ccc(C)cc3)CC2)cc1` gave FXIIa inh 1536 6.9, FXIa inh 1536 -1.5, KLK5 inh 1.1 and Thrombin inh -6.8.
CCC(C)NC(=O)c1cc(Sc2nnc(C)s2)nc2ccccc12 (stereo not given) was read as FXIIa inh 1536 8.5, FXIa inh 1536 -2.3, KLK5 inh -1.5 and Thrombin inh -4.7.
For CN(CC1CCCO1)S(=O)(=O)c1ccc(C(=O)Nc2ccc3c(c2)OCO3)cc1 (stereo not given) the results were FXIIa inh 1536 28.8, FXIa inh 1536 34.2, KLK5 inh 61.2* and Thrombin inh 5.3.
COC(=O)c1nc(NC(C)=O)n[nH]1 was read as FXIIa inh 1536 48.0*, FXIa inh 1536 0.0, KLK5 inh 4.8 and Thrombin inh 24.7.
Screening CCOc1ccccc1CN1CCN(Cc2nc3c(s2)CCCC3)CC1CCO (stereo not given) returned FXIIa inh 1536 3.3, FXIa inh 1536 -3.1, KLK5 inh -3.7 and Thrombin inh -7.4.
CCOc1ccc(N(CC(=O)Nc2cccc(F)c2)S(=O)(=O)c2c(C)noc2C)cc1 was read as FXIIa inh 1536 44.9*, FXIa inh 1536 11.4, KLK5 inh 41.9* and Thrombin inh 23.2.
Cc1ccc(NC(=S)NC(=O)c2ccccc2)cc1NC(=S)NC(=O)c1ccccc1 was read as FXIIa inh 1536 -0.9, FXIa inh 1536 -2.8, KLK5 inh -14.2 and Thrombin inh -13.3.
Screening C=CCN(c1ccccc1Cl)S(=O)(=O)c1cccc(C(=O)NCCc2ccc(OC)cc2)c1 returned FXIIa inh 1536 -3.1, FXIa inh 1536 -3.6, KLK5 inh -16.0 and Thrombin inh -6.3.
`COc1ccc(N2C(N)=C(C#N)C(c3cccnc3)C3=C2CC(C)(C)CC3=O)cc1` (stereo not given) gave FXIIa inh 1536 22.8, FXIa inh 1536 9.6, KLK5 inh 51.2* and Thrombin inh 20.1.
CS(=O)(=O)Nc1ccc(C(=O)NCCSCc2c(F)cccc2Cl)cc1 was read as FXIIa inh 1536 11.2, FXIa inh 1536 2.0 and Thrombin inh -0.7.
CCC1(C)COC(C)(CC(=O)NNC(=O)Nc2ccccc2)OC1 (stereo not given) was read as FXIIa inh 1536 6.6, FXIa inh 1536 -6.6, KLK5 inh -6.2 and Thrombin inh 1.2.
CCOc1ccc(N2CC(C(=O)Nc3cccc(S(=O)(=O)NC4=NCCC4)c3)CC2=O)cc1 (stereo not given) was read as FXIIa inh 1536 5.9, FXIa inh 1536 -3.7, KLK5 inh -2.2 and Thrombin inh -2.6.
CC1=C(C(=O)OCC2CCCO2)C(c2ccc(C)o2)C2=C(CC(c3ccc(F)cc3)CC2=O)N1 (stereo not given) was read as FXIIa inh 1536 51.4*, FXIa inh 1536 36.0, KLK5 inh -10.3 and Thrombin inh 2.9.
Screening O=c1[nH]nc(-c2ccc(F)cc2)cc1Cc1ccc(F)cc1 returned FXIIa inh 1536 -1.9, FXIa inh 1536 -3.0, KLK5 inh -1.3 and Thrombin inh -3.6.

Screening data from PubChem BioAssay.
